How the values were obtained:
Heart [1] = test: Biodistribution in Wistar rat heart at ~20 MBq, iv after 60 mins; assay type: ADME, organism-based; details: in vivo, 1 h
How it was run: (§1)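 Male Wistar rats, housed under standard conditions. Each received about 20 MBq of radiotracer iv in 0.5 mL saline with 10% ethanol. Animals were killed at 5 or 60 min post injection, and organs were excised and weighed. Activity was gamma-counted, decay-corrected and calibrated against injected-tracer aliquots, then expressed as %ID/g. Mean ± SD, four animals per time point.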

Pancreas [2] = test: Biodistribution in Wistar rat pancreas at ~20 MBq, iv after 5 mins; assay type: ADME, organism-based; details: in vivo; how it was run: as §1
[3] = Metabolic stability in human HT29 cells bearing mouse plasma at 20 MBq, iv after 20 mins; assay type: ADME, organism-based, HT-29; details: read-out: Stability
How it was run: (§2)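 After iv radiotracer, arterial blood was drawn through a femoral artery catheter. Plasma was separated by centrifugation (3 min, 11,000g). Proteins were precipitated with ice-cold methanol (1.5 parts per part plasma) and centrifuged again. Supernatants were analysed by HPLC for the fraction of intact radiotracer over time.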

[4] = Metabolic stability in Wistar rat plasma at 30 MBq, iv after 1 min; assay type: ADME, organism-based; details: read-out: Stability; how it was run: as §2
Heart [5] = test: Biodistribution in Wistar rat heart at ~20 MBq, iv after 5 mins; assay type: ADME, organism-based; details: in vivo; how it was run: as §1
Spleen [6] = test: Biodistribution in Wistar rat spleen at ~20 MBq, iv after 60 mins; assay type: ADME, organism-based; details: in vivo, 1 h; how it was run: as §1
[7] = Metabolic stability in human HT29 cells bearing mouse plasma at 20 MBq, iv after 10 mins; assay type: ADME, organism-based, HT-29; details: read-out: Stability; how it was run: as §2
Adrenal [8] = test: Biodistribution in Wistar rat adrenal at ~20 MBq, iv after 5 mins; assay type: ADME, organism-based, Adrenal tissue; details: in vivo; how it was run: as §1
[9] = Metabolic stability in human HT29 cells bearing mouse plasma at 20 MBq, iv after 60 mins; assay type: ADME, organism-based, HT-29; details: read-out: Stability; how it was run: as §2
[10] = Metabolic stability in Wistar rat plasma at 30 MBq, iv after 5 mins; assay type: ADME, organism-based; details: read-out: Stability; how it was run: as §2
Blood [11] = test: Biodistribution in Wistar rat blood at ~20 MBq, iv after 5 mins; assay type: ADME, organism-based; details: in vivo; how it was run: as §1
[12] = Metabolic stability in human HT29 cells bearing mouse plasma at 20 MBq, iv after 1 min; assay type: ADME, organism-based, HT-29; details: read-out: Stability; how it was run: as §2
[13] = Biodistribution in Wistar rat white adipose tissue at ~20 MBq, iv after 60 mins; assay type: ADME, organism-based; details: in vivo, 1 h; how it was run: as §1
Brain [14] = test: Biodistribution in Wistar rat brain at ~20 MBq, iv after 5 mins; assay type: ADME, organism-based; details: in vivo; how it was run: as §1
Pancreas [15] = test: Biodistribution in Wistar rat pancreas at ~20 MBq, iv after 60 mins; assay type: ADME, organism-based; details: in vivo, 1 h; how it was run: as §1
Spleen [16] = test: Biodistribution in Wistar rat spleen at ~20 MBq, iv after 5 mins; assay type: ADME, organism-based; details: in vivo; how it was run: as §1
[17] = Metabolic stability in Wistar rat plasma at 30 MBq, iv after 60 mins; assay type: ADME, organism-based; details: read-out: Stability; how it was run: as §2
[18] = Biodistribution in Wistar rat brown adipose tissue at ~20 MBq, iv after 5 mins; assay type: ADME, organism-based; details: in vivo; how it was run: as §1
Muscle tissue [19] = test: Biodistribution in Wistar rat muscle at ~20 MBq, iv after 5 mins; assay type: ADME, organism-based; details: in vivo; how it was run: as §1
Thymus [20] = test: Biodistribution in Wistar rat thymus at ~20 MBq, iv after 60 mins; assay type: ADME, organism-based; details: in vivo, 1 h; how it was run: as §1
Femur [21] = test: Biodistribution in Wistar rat femur at ~20 MBq, iv after 5 mins; assay type: ADME, organism-based; details: in vivo; how it was run: as §1
[22] = Metabolic stability in human HT29 cells bearing mouse plasma at 20 MBq, iv after 5 mins; assay type: ADME, organism-based, HT-29; details: read-out: Stability; how it was run: as §2
[23] = Metabolic stability in Wistar rat plasma at 30 MBq, iv after 30 mins; assay type: ADME, organism-based; details: read-out: Stability; how it was run: as §2
Lung [24] = test: Biodistribution in Wistar rat lung at ~20 MBq, iv after 60 mins; assay type: ADME, organism-based; details: in vivo, 1 h; how it was run: as §1
Testes [25] = test: Biodistribution in Wistar rat testes at ~20 MBq, iv after 5 mins; assay type: ADME, organism-based, Testis; details: in vivo; how it was run: as §1
[26] = Metabolic stability in human HT29 cells bearing mouse plasma at 20 MBq, iv after 30 mins; assay type: ADME, organism-based, HT-29; details: read-out: Stability; how it was run: as §2
Blood [27] = test: Biodistribution in Wistar rat blood at ~20 MBq, iv after 60 mins; assay type: ADME, organism-based; details: in vivo, 1 h; how it was run: as §1
[28] = Metabolic stability in Wistar rat plasma at 30 MBq, iv after 20 mins; assay type: ADME, organism-based; details: read-out: Stability; how it was run: as §2
Lung [29] = test: Biodistribution in Wistar rat lung at ~20 MBq, iv after 5 mins; assay type: ADME, organism-based; details: in vivo; how it was run: as §1
[30] = Metabolic stability in Wistar rat plasma at 30 MBq, iv after 10 mins; assay type: ADME, organism-based; details: read-out: Stability; how it was run: as §2
Testes [31] = test: Biodistribution in Wistar rat testes at ~20 MBq, iv after 60 mins; assay type: ADME, organism-based, Testis; details: in vivo, 1 h; how it was run: as §1
Kidney [32] = test: Biodistribution in Wistar rat kidney at ~20 MBq, iv after 60 mins; assay type: ADME, organism-based; details: in vivo, 1 h; how it was run: as §1
Harderian gland [33] = test: Biodistribution in Wistar rat harderian gland at ~20 MBq, iv after 60 mins; assay type: ADME, organism-based; details: in vivo, 1 h; how it was run: as §1
Brain [34] = test: Biodistribution in Wistar rat brain at ~20 MBq, iv after 60 mins; assay type: ADME, organism-based; details: in vivo, 1 h; how it was run: as §1
Kidney [35] = test: Biodistribution in Wistar rat kidney at ~20 MBq, iv after 5 mins; assay type: ADME, organism-based; details: in vivo; how it was run: as §1
Liver [36] = test: Biodistribution in Wistar rat liver at ~20 MBq, iv after 5 mins; assay type: ADME, organism-based; details: in vivo; how it was run: as §1
[37] = Biodistribution in Wistar rat white adipose tissue at ~20 MBq, iv after 5 mins; assay type: ADME, organism-based; details: in vivo; how it was run: as §1
Liver [38] = test: Biodistribution in Wistar rat liver at ~20 MBq, iv after 60 mins; assay type: ADME, organism-based; details: in vivo, 1 h; how it was run: as §1
Adrenal [39] = test: Biodistribution in Wistar rat adrenal at ~20 MBq, iv after 60 mins; assay type: ADME, organism-based, Adrenal tissue; details: in vivo, 1 h; how it was run: as §1
Harderian gland [40] = test: Biodistribution in Wistar rat harderian gland at ~20 MBq, iv after 5 mins; assay type: ADME, organism-based; details: in vivo; how it was run: as §1
Thymus [41] = test: Biodistribution in Wistar rat thymus at ~20 MBq, iv after 5 mins; assay type: ADME, organism-based; details: in vivo; how it was run: as §1
[42] = Biodistribution in Wistar rat brown adipose tissue at ~20 MBq, iv after 60 mins; assay type: ADME, organism-based; details: in vivo, 1 h; how it was run: as §1
Muscle tissue [43] = test: Biodistribution in Wistar rat muscle at ~20 MBq, iv after 60 mins; assay type: ADME, organism-based; details: in vivo, 1 h; how it was run: as §1
Femur [44] = test: Biodistribution in Wistar rat femur at ~20 MBq, iv after 60 mins; assay type: ADME, organism-based; details: in vivo, 1 h; how it was run: as §1

## CS(=O)(=O)c1ccc(C2=C(c3ccc(O[11CH3])cc3)CCC2)cc1
Heart [1]
  Drug uptake: 0.16 % ID/g
Pancreas [2]
  Drug uptake: 0.78 % ID/g
[3]
  remaining at 20 min: 8%
[4]
  remaining at 1 min: 97%
Heart [5]
  Drug uptake: 0.5 % ID/g
Spleen [6]
  Drug uptake: 0.21 % ID/g
[7]
  remaining at 10 min: 17%
Adrenal [8]
  Drug uptake: 1.33 % ID/g
[9]
  remaining at 1 h: 2%
[10]
  remaining at 5 min: 57%
Blood [11]
  Drug uptake: 0.23 % ID/g
[12]
  remaining at 1 min: 95%
[13]
  Drug uptake: 0.52 % ID/g
Brain [14]
  Drug uptake: 0.59 % ID/g
Pancreas [15]
  Drug uptake: 0.52 % ID/g
Spleen [16]
  Drug uptake: 0.32 % ID/g
[17]
  remaining at 1 h: 18%
[18]
  Drug uptake: 1.89 % ID/g
Muscle tissue [19]
  Drug uptake: 0.32 % ID/g
Thymus [20]
  Drug uptake: 0.2 % ID/g
Femur [21]
  Drug uptake: 0.34 % ID/g
[22]
  remaining at 5 min: 40%
[23]
  remaining at 0.5 h: 22%
Lung [24]
  Drug uptake: 0.19 % ID/g
Testes [25]
  Drug uptake: 0.2 % ID/g
[26]
  remaining at 0.5 h: 5%
Blood [27]
  Drug uptake: 0.18 % ID/g
[28]
  remaining at 20 min: 26%
Lung [29]
  Drug uptake: 0.59 % ID/g
[30]
  remaining at 10 min: 35%
Testes [31]
  Drug uptake: 0.09 % ID/g
Kidney [32]
  Drug uptake: 0.26 % ID/g
Harderian gland [33]
  Drug uptake: 0.42 % ID/g
Brain [34]
  Drug uptake: 0.11 % ID/g
Kidney [35]
  Drug uptake: 0.62 % ID/g
Liver [36]
  Drug uptake: 1.35 % ID/g
[37]
  Drug uptake: 0.53 % ID/g
Liver [38]
  Drug uptake: 0.76 % ID/g
Adrenal [39]
  Drug uptake: 0.57 % ID/g
Harderian gland [40]
  Drug uptake: 1.06 % ID/g
Thymus [41]
  Drug uptake: 0.64 % ID/g
[42]
  Drug uptake: 0.67 % ID/g
Muscle tissue [43]
  Drug uptake: 0.11 % ID/g
Femur [44]
  Drug uptake: 0.19 % ID/g

— ChEMBL document CHEMBL1155942, “Synthesis and evaluation in vitro and in vivo of a 11C-labeled cyclooxygenase-2 (COX-2) inhibitor” (Bioorg Med Chem, 2008)
